Assay results of several laboratories.
Each line is one published result; the experiments were not run side by side.
FLT3: Receptor-type tyrosine-protein kinase FLT3 (FLT3, Homo sapiens, UniProt P36888)
Aldo-keto reductase family 1 member B1: Aldo-keto reductase family 1 member B1 (Bos taurus, UniProt P16116)

With `Cc1cnc(-c2ccc(-c3ccc(NC(=O)Nc4c(F)cc(F)cc4F)cc3F)c3c2C(=O)NC3)[nH]1` the IC50 was 3 nM (Aurora kinase C (AURKC, Homo sapiens, UniProt Q9UQB9); enzyme activity, inhibitor).
`CC(C)(C)n1nc(-c2cnc3cc(OC4CC4)ccc3c2)c(C(N)=O)c1N` gave an IC50 of greater than 10000 nM (Rho-associated protein kinase 1 (ROCK1, Homo sapiens, UniProt Q13464); cell-free assay).
For `c1cncc(-c2cccc(Nc3nccc(NC4CCCC4)n3)c2)c1`, the IC50 was 13 nM (FLT3; enzyme activity, inhibitor).
The IC50 of `O=C(O)c1ccnc2c(O)cccc12` is reported as 111000 nM (Gamma-butyrobetaine dioxygenase (BBOX1, Homo sapiens, UniProt O75936); enzyme activity, inhibitor).
With `CC(=N/N=c1\scc(-c2ccc(Br)cc2)n1-c1c(C)cccc1C)C12CC3CC(CC(C3)C1)C2` the IC50 was 4210 nM (Aldo-keto reductase family 1 member B1; enzyme activity, inhibitor, absorbance).
`CN1CCN(c2ccc(Nc3ncc4cc(C#N)c(=O)n(C5CCCC5)c4n3)cc2)CC1` gave an IC50 of 116 nM (Testis-specific serine/threonine-protein kinase 1 (TSSK1B, Homo sapiens, UniProt Q9BXA7); enzyme activity, inhibitor).
For `Cc1ccc(C(=O)Nc2ccc(Oc3cc4cnn(C)c4cc3-c3cn[nH]c3)c(F)c2)c(=O)n1-c1ccc(F)cc1`, the IC50 was 28 nM (Tyrosine-protein kinase receptor TYRO3 (TYRO3, Homo sapiens, UniProt Q06418); cell growth or viability, ATP luminescence).
For `CC(C)C[C@H](CC(=O)NO)C(=O)N[C@@H](Cc1ccccc1)C(=O)NCCN1CCOCC1`, the IC50 was 225 nM (Stromelysin-1 (MMP3, Homo sapiens, UniProt P08254); enzyme activity, inhibitor, fluorescence).
`C/C(=N/N=c1/scc(-c2ccc(Br)cc2)n1Cc1ccccc1)c1ccc2c(c1)OCCO2` gave an IC50 of 1390 nM (Aldo-keto reductase family 1 member B1; enzyme activity, inhibitor, absorbance).
`c1cncc(-c2cccc(Nc3nccc(NC4CCCCC4)n3)c2)c1` has an IC50 of 32 nM (FLT3; enzyme activity, inhibitor).
`Cc1ccc2nc(-c3ccc([N+](=O)[O-])cc3)n(Cc3ccc(Cl)cc3)c2c1` has an IC50 of 8010 nM (Dihydrofolate reductase (DHFR, Homo sapiens, UniProt P00374); enzyme activity, inhibitor).
`CC(=N/N=c1\scc(-c2ccc(Br)cc2)n1-c1cccc2ccccc12)C12CC3CC(CC(C3)C1)C2` has an IC50 of 12900 nM (Aldo-keto reductase family 1 member B1; enzyme activity, inhibitor, absorbance).
With `COc1ccc2c(Oc3ccc4c(C(=O)Nc5ccccc5N)cccc4c3)ccnc2c1` the IC50 was greater than 500 nM (Aurora kinase A (AURKA, Homo sapiens, UniProt O14965); enzyme activity, inhibitor).
For `FC(F)(F)C1(Nc2ccnc(Nc3cccc(-c4cccnc4)c3)n2)CC1`, the IC50 was less than 6 nM (FLT3; enzyme activity, inhibitor).
For `Cc1nccc2c1c(=O)n(C)c1cc(OC[C@@H](N)CC(C)C)c(C#N)cc21`, the IC50 was 45 nM (BMP-2-inducible protein kinase (BMP2K, Homo sapiens, UniProt Q9NSY1); enzyme activity, inhibitor).
For `c1ccc(-c2cccc(Nc3nccc(NC4CCCCC4)n3)c2)cc1`, the IC50 was greater than 12000 nM (FLT3; enzyme activity, inhibitor).
`C[C@@H]1Cc2ccccc2N1C(=O)NCCCCN(C)[C@@H]1Cc2cccc3[nH]c(=O)n(c23)C1` has an IC50 of greater than 10000 nM (5-hydroxytryptamine receptor 2C (HTR2C, Homo sapiens, UniProt P28335); ligand displacement, radioligand).
For `CNc1ccnc(Nc2cccc(-c3cccnc3)c2)n1`, the IC50 was 204 nM (FLT3; enzyme activity, inhibitor).
`O=C(Nc1cccnc1)N1CCC(Cc2cccc(Oc3ccc(C(F)(F)F)cn3)c2)CC1` has an IC50 of greater than 10000 nM (Monoglyceride lipase (MGLL, Homo sapiens, UniProt Q99685); enzyme activity, inhibitor, absorbance).
`Fc1ccc(Nc2nccc(NC3CCCCC3)n2)cc1` gave an IC50 of 3300 nM (FLT3; enzyme activity, inhibitor).
The IC50 of `O=C(Oc1nsnc1N1CCC(c2ccccc2)CC1)N1CCCCC1` is reported as 1480 nM (Fatty-acid amide hydrolase 1 (FAAH, Homo sapiens, UniProt O00519); enzyme activity, inhibitor; cell membranes).
